Measurements pooled from the literature.
Protocols differ between the studies behind these lines.
CSNK1A1L: Casein kinase I isoform alpha-like (CSNK1A1L, Homo sapiens, UniProt Q8N752)
CDK3: Cyclin-dependent kinase 3 (CDK3, Homo sapiens, UniProt Q00526)
CHRM1: Muscarinic acetylcholine receptor M1 (CHRM1, Homo sapiens, UniProt P11229)

Compound | target | test | test system | conditions | quantity | value
C#Cc1cc(-c2cc(Nc3nc(N[C@@H](C)c4ccc(F)cn4)ncc3Cl)n[nH]2)ccc1C=O | Tyrosine-protein kinase JAK1 (JAK1, Homo sapiens, UniProt P23458) | enzyme activity, inhibitor | – | 0.2 µM | inhibition | 89.1%
CCCCC(=O)Nc1ccc(-c2ccc3ncn(CCC)c(=O)c3c2)cn1 | CSNK1A1L | binding, competition with immobilised ligand | – | 0.5 µM | remaining binding | 99%
Cc1cc(O)c(-c2ccc([C@@H](C)CN(C)C)cc2)c2c1[nH]c(=O)c1sccc12 | Serine/threonine-protein kinase Sgk1 (SGK1, Homo sapiens, UniProt O00141) | enzyme activity, inhibitor | – | 0.1 µM | inhibition | -3.37%
CNC(=O)COc1cc2cc(Nc3nc(N4CCC(C(=O)N(C)C)CC4)ncc3Cl)cc(OC)c2n(C)c1=O | B-cell lymphoma 6 protein (BCL6, Homo sapiens, UniProt P41182) | target engagement in cells, BRET | HEK-293T | 1 µM | inhibition | > 90%
Cc1cc(S(=O)(=O)N[C@H]2CC[C@H](CN3CCN(c4ccc(C5CCC(=O)NC5=O)cc4F)CC3)CC2)ccc1Nc1ncc(C(F)(F)F)c(N2CCC[C@](C)(O)C2)n1 (some centres unmarked) | CDK3 | binding, competition with immobilised ligand | – | 1 µM | remaining binding | 63%
NC/C(=C\F)COc1cccc(Cn2c(=S)[nH]c(=O)c3[nH]cnc32)c1 | CHRM1 | ligand displacement, radioligand | – | 10 µM | inhibition | < 50%
COc1ccc2oc(-c3ccc4nc(N)oc4c3)c/c(=N\c3ccccc3NC(=O)CCN)c2c1 | Tyrosine-protein kinase ABL1 (Abl1, Mus musculus, UniProt P00520) | binding | – | 1 µM | remaining binding | 91%
C1=C/COCc2cc(ccc2OCCN2CCCC2)Nc2nccc(n2)-c2cccc(c2)COC/1 | CSNK1A1L | binding | – | 0.1 µM | remaining binding | 99%
CCN1/C(=C/C(C)=O)Sc2ccc(F)cc21 | Prostaglandin E2 receptor EP2 subtype (PTGER2, Homo sapiens, UniProt P43116) | ligand displacement, radioligand | – | 10 µM | inhibition | 4.3%
Cc1cc(F)cc2c(CCC(=O)N[C@@H]3C(=O)NC[C@H]3O)c(-c3ccc(F)cc3)[nH]c12 | CHRM1 | cell-free assay | – | 10 µM | inhibition | 14%
CNS(=O)(=O)c1ccc(Nc2ncc(C(F)(F)F)c(N3CCC[C@](C)(O)C3)n2)c(C)c1 | CDK3 | binding, competition with immobilised ligand | – | 1 µM | remaining binding | 49%
